Data set [1] concerns the target T1, Protein farnesyltransferase (PFT) (Plasmodium falciparum) (UniProt Q5EI73+Q5EI74). Description: Inhibition of Plasmodium falciparum PFT at 5 nM.
A further data set is filed under the species Mus musculus. Put plainly: Half life in mouse liver microsome. The class given is ADME. Conditions: microsomes. A digest of the protocol:
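Pooled female liver microsomes were preincubated at 37 °C for 10 min in phosphate buffer with MgCl2, EDTA, an NADPH regenerating system and glucose-6-phosphate dehydrogenase. Inhibitor was then added in DMSO. Samples were quenched with acetonitrile plus internal standard at set time points and frozen at −20 °C. Parent and metabolites were quantified by LC/MS to give t1/2.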

Data set [2] deals with T1, Protein farnesyltransferase (PFT) (Plasmodium falciparum). Description: Inhibition of Plasmodium falciparum PFT at 50 nM.
Data set [3] has the same target. Put plainly: Selectivity for inhibition of Plasmodium falciparum PFT over rat PFT. In kind it is protein-complex assay.
Data set [4] has as its target T2, Protein farnesyltransferase (PFT) (Plasmodium falciparum, UniProt Q5EI73+Q5EI74).
T2 sequence (Q5EI73 whole entry): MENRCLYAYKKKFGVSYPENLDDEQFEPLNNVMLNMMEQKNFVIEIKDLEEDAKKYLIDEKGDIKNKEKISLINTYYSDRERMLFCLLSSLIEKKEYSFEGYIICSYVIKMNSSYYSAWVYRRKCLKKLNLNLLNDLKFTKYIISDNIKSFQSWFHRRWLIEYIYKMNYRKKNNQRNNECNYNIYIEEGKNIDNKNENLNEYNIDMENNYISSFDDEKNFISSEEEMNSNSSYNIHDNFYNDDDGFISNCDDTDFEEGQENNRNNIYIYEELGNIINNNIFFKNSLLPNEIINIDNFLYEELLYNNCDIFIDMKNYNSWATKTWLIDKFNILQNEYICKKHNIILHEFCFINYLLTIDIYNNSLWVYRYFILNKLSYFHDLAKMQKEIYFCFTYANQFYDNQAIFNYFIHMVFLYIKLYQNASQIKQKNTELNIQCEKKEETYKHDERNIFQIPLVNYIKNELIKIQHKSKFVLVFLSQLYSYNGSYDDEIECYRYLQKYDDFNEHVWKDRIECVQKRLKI
T2 sequence (Q5EI74 whole entry): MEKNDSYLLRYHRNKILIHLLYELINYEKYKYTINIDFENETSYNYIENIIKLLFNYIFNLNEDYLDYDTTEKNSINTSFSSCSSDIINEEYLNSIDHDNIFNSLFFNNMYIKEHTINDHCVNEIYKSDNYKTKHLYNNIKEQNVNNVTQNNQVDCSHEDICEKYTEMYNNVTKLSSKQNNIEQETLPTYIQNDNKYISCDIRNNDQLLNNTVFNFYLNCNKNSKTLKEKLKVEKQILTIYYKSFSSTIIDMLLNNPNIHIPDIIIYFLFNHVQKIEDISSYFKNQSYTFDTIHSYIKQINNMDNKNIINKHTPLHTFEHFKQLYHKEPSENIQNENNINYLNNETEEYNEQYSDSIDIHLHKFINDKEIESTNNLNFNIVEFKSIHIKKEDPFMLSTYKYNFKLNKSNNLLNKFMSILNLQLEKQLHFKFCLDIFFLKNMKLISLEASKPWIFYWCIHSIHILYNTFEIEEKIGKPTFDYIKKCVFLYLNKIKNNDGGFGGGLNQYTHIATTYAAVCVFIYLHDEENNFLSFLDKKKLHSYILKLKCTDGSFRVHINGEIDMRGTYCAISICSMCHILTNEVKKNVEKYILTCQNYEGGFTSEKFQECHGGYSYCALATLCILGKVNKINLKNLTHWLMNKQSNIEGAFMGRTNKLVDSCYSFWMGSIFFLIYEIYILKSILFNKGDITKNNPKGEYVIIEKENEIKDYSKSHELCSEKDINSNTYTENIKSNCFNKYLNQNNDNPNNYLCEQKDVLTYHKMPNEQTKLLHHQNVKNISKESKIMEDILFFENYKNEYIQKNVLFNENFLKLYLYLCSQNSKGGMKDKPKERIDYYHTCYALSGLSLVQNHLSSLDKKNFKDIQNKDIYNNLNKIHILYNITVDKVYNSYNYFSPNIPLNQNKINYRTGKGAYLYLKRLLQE
Put plainly: Inhibition of Plasmodium falciparum PFT. The class given is protein-complex assay.

Data set [5] can be described thus: Cmax in rat at 50 mg/kg, po. The class given is ADME, organism-based. More on the design: dose 50 mg/kg, route oral. To be noted: in vivo. A digest of the protocol:
(§1)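 Oral gavage at 50 mg/kg in 90% saline, 3% ethanol, 7% Tween; inhibitor concentration in plasma followed over 5 h. Values are averages of three animals per species (mice or rats). Reported parameters are AUC, Cmax, Tmax and elimination t1/2.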

Data set [6] can be described thus: Tmax in mouse at 50 mg/kg, po. The class given is ADME, organism-based. More on the design: dose 50 mg/kg, route oral. To be noted: in vivo. A digest of the protocol:
as §1

Data set [7] in a line: AUC in rat at 50 mg/kg, po. The class given is ADME, organism-based. Set-up: dose 50 mg/kg, route oral. Conditions: plasma. An outline of the steps: as §1
Data set [8] in a line: Apparent permeability in Caco-2 cells. The class given is ADME, cell-based. To be noted: human. A general note: Caco-2 monolayers are a common model of the intestinal barrier.
Another data set concerns Plasmodium falciparum. Description: Inhibition of Plasmodium falciparum K1 growth as reduced [3H]hypoxanthine incorporation. The class given is functional. To be noted: K1, 72 h, read-out: ED50 (the source's name). A digest of the protocol:
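Inhibitor in DMSO was added to P. falciparum culture (0.5% parasitemia, 0.5% hematocrit) in RPMI-1640 with 20% human A+ plasma. Cultures were held 48 h at 37 °C under 5% CO2/5% O2/90% N2, then pulsed with [8-3H]hypoxanthine (0.3 μCi) for 24 h more. Cells were harvested and counted by β-scintillation. Background from uninfected RBCs was subtracted, with DMSO set as 100%. ED50 was obtained by linear regression.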

Data set [9] can be described thus: AUC in mouse at 50 mg/kg, po. In kind it is ADME, organism-based. More on the design: dose 50 mg/kg, route oral. Conditions: plasma. An outline of the steps: as §1
A short description of data set [10]: Cmax in mouse at 50 mg/kg, po. In kind it is ADME, organism-based. Set-up: dose 50 mg/kg, route oral. Conditions: in vivo. An outline of the steps: as §1
Data set [11] can be described thus: Half life in mouse at 50 mg/kg, po. The class given is ADME, organism-based. More on the design: dose 50 mg/kg, route oral. To be noted: in vivo, read-out: beta t1/2. A digest of the protocol: as §1

A word on the inhibition: it is the drop in the measured response relative to a control, in per cent. Lower therefore signals a response near the control. The IC50 is the point on the concentration scale where inhibition reaches its midpoint. A higher IC50 goes with lower potency. Regarding `Cn1cnc(S(=O)(=O)N(CCN(Cc2cncn2C)c2ccc(C#N)cc2)Cc2ccc(-c3ccccc3)cc2)c1`, the figures for the inhibition in data set [1] and in data set [2] were 10% and 19%, respectively. Besides, the T1/2 in the data set filed under Mus musculus was 3 min. Further, the Selectivity ratio in [3] worked out at 3.7. The compound further gave an IC50 in data set [4] of 240 nM.

Broadly, the Cmax is the peak of the concentration-time curve. Usually Tmax stands for the time from dosing to the highest level. As usually defined, the AUC is the area under the concentration-time curve, a measure of exposure. A lower AUC goes with less exposure. Take `Cc1ccccc1CN(CCN(Cc1cncn1C)c1ccc(C#N)cc1)S(=O)(=O)c1cn(C)cn1`: the inhibition in data set [1] stood at 95%; in data set [2], 99%. The compound also showed a maximum concentration (Cmax) in data set [5] of 1050 nM. Besides, the Tmax in data set [6] is 40 min. The AUC in data set [7] was 1.72 µM·h. This compound also gave an IC50 in [4] of 0.6 nM.

For orientation: Papp means a coefficient for how fast a substance crosses the barrier. Consider `Cn1cnc(S(=O)(=O)N(CCN(Cc2cncn2C)c2ccc(C#N)cc2)CC2CCCCC2)c1`, for which the inhibition was 63% in [1] and 93% in data set [2]. Further, the Selectivity ratio in data set [3] was 1.7. In data set [4], this compound displayed an IC50 of 4.5 nM. Further, in [8], the apparent permeability (Papp) is 1.5 ×10⁻⁶ cm/s.

With `Cn1cnc(S(=O)(=O)N(CCN(Cc2cncn2C)c2ccc(C#N)cc2)Cc2ccccc2)c1`, the inhibition in [1] came out at 86%; in [2], 98%. Besides, the EC50 in the data set with Plasmodium falciparum was found to be 367 nM. In data set [9], this compound showed an exposure (AUC) of 1.87 µM·h. Also, the highest concentration (Cmax) in [10] turned out to be 740 nM. In addition, the half-life in data set [11] turned out to be 95.9 min. The Tmax in data set [6] was 30 min.
